This is a sample that favours compounds with a hit; in the whole collection about 1.9% have one here.
Hck-Nef inh: blocks Nef-activated human Hck kinase | P08631 | Recombinant Hck-YEEI plus Nef, Z-Lyte FRET kinase assay | inhibition, % at 20 µM | 220,000 compounds, 0.68% hits | AID 463187;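 active means Hck-Nef kinase inhibition above about 50%, limit read from the data; inactive means inhibition below that limit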;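 further: 0% = DMSO with Hck plus Nef and 100% = Hck alone without Nef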
Target sequence (P08631 whole entry, looked up): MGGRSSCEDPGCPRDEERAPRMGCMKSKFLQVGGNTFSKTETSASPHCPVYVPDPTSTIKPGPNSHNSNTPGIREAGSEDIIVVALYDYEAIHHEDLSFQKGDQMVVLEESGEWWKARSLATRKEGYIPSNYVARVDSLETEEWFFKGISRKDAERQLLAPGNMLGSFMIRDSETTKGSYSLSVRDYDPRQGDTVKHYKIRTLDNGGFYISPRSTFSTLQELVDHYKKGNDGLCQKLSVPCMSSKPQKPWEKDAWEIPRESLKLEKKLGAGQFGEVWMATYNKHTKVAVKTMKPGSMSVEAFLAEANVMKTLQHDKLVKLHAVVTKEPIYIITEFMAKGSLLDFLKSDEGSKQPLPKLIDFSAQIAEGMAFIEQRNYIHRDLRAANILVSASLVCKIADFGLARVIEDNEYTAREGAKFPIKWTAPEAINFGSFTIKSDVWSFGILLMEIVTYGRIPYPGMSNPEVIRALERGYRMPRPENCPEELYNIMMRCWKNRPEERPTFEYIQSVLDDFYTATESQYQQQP
Runt-SMMHC FRET: blocks binding of human RUNX1 Runt domain to CBFb-SMMHC. 220,000 compounds, 0.74% hits. inhibition, % at 20 µM. Cerulean-Runt/Venus-CBFb-SMMHC FRET ratio 530/480, 1 h;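 active means mean inhibition across duplicate retests at 20 µM reaching about 50%, limit read from the data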;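 further: 0% = DMSO wells and 100% = wells with excess untagged CBFb-SMMHC; inhibitors lower the FRET ratio by blocking Runt binding to CBFb-SMMHC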
Tb hexokinase: blocks Trypanosoma brucei hexokinase 1 activity | 220,000 compounds, 0.11% hits | AID 1430 | recombinant TbHK1, G6PDH-coupled NADH A340 | inhibition, % at 10 µM;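 active means inhibition of 50% or more in the single-dose primary screen; inactive means inhibition below 50%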
RanGTP-Impb inh: disruptors of Ran-importin-beta complex formation – biochemical, FRET, CFP-Ran, YFP-importin-beta, homogeneous, primary screen | cell-free CFP-Ran/YFP-importin-beta FRET ratio | 300,000 compounds, 1.1% hits | inhibition, % (no concentration beside the values);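 active means more than half of the replicate wells show a fall in the fluorescence ratio signal beyond about 16%, limit read from the data, passing the limit was not always enough; inconclusive means exactly half of the replicate wells pass the set limit; inactive means fewer than half of replicates pass the limit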;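 further: 0% = DMSO wells and 100% = Ran loaded with GDP instead of GTP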
Runt-CBFb FRET: blocks binding of human RUNX1 Runt domain to CBFb | Q01196+Q13951 | Cerulean-Runt/Venus-CBFb FRET ratio 530/480, 1 h | inhibition, % at 20 µM | 220,000 compounds, 0.46% hits;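 active means inhibition over about 50% at 20 µM in the single-dose screen, limit read from the data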;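 further: 0% = DMSO wells and 100% = excess unlabeled CBFb competitor control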
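test system = Cerulean-tagged RUNX1 Runt domain (FRET donor) fusion protein | reagent = Venus-CBFb binding partner, 100 nM | incubation = protein complex preformed 1 h, compound exposure 1 h, room temperature, dark | detection = FRET fluorescence | read-out basis = loss of energy transfer signal | controls = 5 µM unlabeled CBFb as full-inhibition high control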
An asterisk follows results filed as active; ? = inconclusive; . = no result shown.

SMILES	Hck-Nef inh	Runt-SMMHC FRET	Tb hexokinase	RanGTP-Impb inh	Runt-CBFb FRET
CCOC(=O)c1c(NC(=S)NCc2ccccc2)sc2c1CCN(C(=O)OCC)C2	-26.3	-1.9	-22.1	4.1	1.1
Cc1cccc(CN2CCCC(C(=O)c3ccc4c5c(cccc35)CC4)C2)n1 (stereo not drawn)	153.6*	2.4	-9.1	-4.0	-2.3
CC(C)N1CCc2c(sc(NC(=O)CCc3ccccc3)c2C(N)=O)C1	21.6	92.5*	-1.8	130.3*	78.1*
O=C1C2C3C=CC([C@@H]2C(=O)N1C1CCCCC1)[C@H]1C(=O)N(C2CCCCC2)C(=O)C31 (stereo partly drawn)	-0.3	2.2	-3.9	1.0	-3.1
NC(=O)c1ccc(NC(=O)COC(=O)c2c3c(nc4ccccc24)/C(=C\c2cccs2)CCC3)cc1	17.1	-16.3	-15.3	16.3*	-20.7
CCC[n+]1c2ccccc2cc2ccccc21	.	.	.	155.1*	.
Cc1ccc(C2=NN=C(NC(=O)CSc3nncn3C)SC2)cc1	18.7	61.0*	-20.3	-1.4	48.8
CCOC(=O)C1=C(CSc2nc(CC)c(C)cc2C#N)OC(N)=C(C#N)C1c1ccccc1 (stereo not drawn)	10.5	44.7	-2.4	21.8*	24.8
COc1ccc2nccc(/C=C/c3ccnc4ccc(OC)cc34)c2c1	-59.4	81.7*	-33.4	61.5*	-0.3
Cc1ccc(C(=O)Nc2ncc(C)s2)o1	2.0	-1.1	-26.9	3.6	0.6
O=C(O)c1ccc(N/N=C/c2ccc(-c3ccccc3)cc2)cc1	33.1	10.9	-18.4	4.9	3.0
COc1ccc(N(C(C)=O)S(=O)(=O)c2cc(OC)ccc2OC)cc1	2.6	4.4	-1.6	6.4	27.0
O=C(O)c1cc(-c2ccc(/C=N/Nc3ccc(Cl)cc3)o2)ccc1Cl	11.8	81.5*	-0.2	3.2	16.4
CCC(=O)Nc1sc2c(c1C(=O)OC)CCN(Cc1ccccc1)C2	.	.	.	91.8*	.
COc1cc(/C=C2\SC(=O)N(c3ccc(Cl)cc3)C2=O)cc([N+](=O)[O-])c1O	75.5*	-13.9	-2.0	.	-3.4
Cc1nc(Oc2ccccc2)c2ccccc2n1	4.5	-0.4	36.6	6.4	-0.4
Nc1c(C(=O)NCC2CCCO2)sc2nc3c(c(-c4ccco4)c12)CC/C3=C\c1ccco1 (stereo not drawn)	88.3*	-2.9	-13.6	.	29.0
O=c1[nH]c2ccccc2nc1/C=C/c1ccc(Cl)cc1	21.4	37.3	-3.4	22.7*	-32.3
COc1cccc(C(=O)NNc2c3ccccc3nc3ccccc23)c1	.	.	.	16.0*	.
CC(=O)c1ccc(N2CCN(C(=O)CCCc3nc4ccccc4s3)CC2)cc1	5.4	-3.5	-27.9	2.6	-1.8
CCOC(=O)C1=C(CSc2nc3c(cc2C#N)CN(C)CC3)OC(N)=C(C#N)C1c1ccncc1 (stereo not drawn)	6.0	73.7*	-12.1	20.8*	50.0
CC(=O)N1c2ccc(S(=O)(=O)N(C)c3cc(C)ccc3C)cc2CC1C (stereo not drawn)	.	.	.	-1.4	.
CCOc1cc(C2C3=C(CCCC3=O)N(CCC(=O)O)C3=C2C(=O)CCC3)ccc1OS(=O)(=O)c1ccc(C)cc1	32.7	.	-4.6	104.0*	25.5
CCCn1c(=O)c(C(=O)NCC2CCCO2)c(O)c2ccccc21 (stereo not drawn)	0.7	-1.9	0.2	4.0	-2.3
CCOC(=O)c1cc2c(=O)n3ccccc3nc2n(Cc2ccco2)c1=NC(=O)c1ccccc1OCC	20.2	87.5*	-11.7	0.6	73.5*
SMILES	Hck-Nef inh	Runt-SMMHC FRET	Tb hexokinase	RanGTP-Impb inh	Runt-CBFb FRET
CC(=O)Nc1sc2c(c1-c1nc3ccccc3s1)CCN(C(C)C)C2	-36.9	85.4*	-19.0	.	23.7
CCN1CCN(C2=CC3=CC(=C(C#N)C#N)CCC3CC2)CC1 (stereo not drawn)	0.1	86.2*	10.0	.	-114.7
CC1CCN(C(=O)CSc2nnc(-c3cc4ccccc4cc3O)n2Cc2ccco2)CC1	4.6	24.0	3.8	39.4*	25.8
COc1ccc(C2C(C#N)=C(C)NC3=C2C(=O)CC(C)(C)C3)cc1 (stereo not drawn)	17.6	39.9	-10.9	-2.0	16.8
CC(=O)c1ccc(NC(=O)C2CCN(S(=O)(=O)c3cccs3)CC2)cc1	4.5	2.4	-5.4	0.3	-1.0
COc1ccc(CCNC(=S)NC(=O)c2cccc([N+](=O)[O-])c2)cc1OC	.	.	.	-1.4	.
O=C(O)c1ccc(CS(=O)(=O)c2ccc(Br)cc2)cc1	.	.	.	6.9	.
CN(C)c1c2ccccc2nc2c(F)c(F)c(F)c(F)c12	11.6	102.1	-5.6	23.1*	.
Cc1cccc(-n2c(O)c(C=Nc3ccccc3O)c3ccccc3c2=O)n1	2.7	7.3	-12.6	30.2*	0.6
CC(=O)N1CCc2c(sc(NC(=O)Cc3ccccc3)c2C(N)=O)C1	.	.	.	5.2	.
COCCN1CCN(C(=O)C2CCC(=O)N(Cc3cccc(C(F)(F)F)c3)C2)CC1 (stereo not drawn)	.	.	.	-4.2	.
N=c1oc2ccccc2cc1C(=O)Nc1ccccc1	.	.	.	2.7	.
COc1ccc(-c2c(C#N)c(N)nc3c2CCCC3)cc1OC	10.0	.	-11.3	-1.6	.
COCCNC(=O)/C(C#N)=C/c1c(N2CCN(c3ccccc3)CC2)nc2c(C)cccn2c1=O	.	.	.	29.1*	.
Cc1c(Cl)c(=O)n2c(=O)c(Cl)c(C)n12	-67.8	86.1*	-4.0	128.3*	20.8
Cc1ncc(CO)c(CNc2ccc(-c3nc4ccccc4[nH]3)cc2)c1O	.	.	.	0.2	.
Cc1nnc(SCc2cc(=O)oc3cc(O)ccc23)n1Cc1ccccc1	6.7	127.4*	-9.1	11.6	84.7*
CCN1CCN(C(c2cccs2)C(C)NC(=O)C(=O)N2CCCCC2)CC1 (stereo not drawn)	.	.	.	5.8	.
COc1ccc(C(=O)N2CCc3[nH]nc(-c4ccccc4)c3C2)cc1	.	.	.	-2.8	.
Cc1cc(C)cc(NC(=O)CCc2c(C)nn(-c3ccc(N4CCOCC4)nn3)c2C)c1	.	.	.	1.4	.
O=C(O)c1ccc(N/N=C/c2ccc(-c3ccc(Br)cc3)o2)cc1	.	.	.	70.1*	.
CN1CCc2cc3c(c4c2[C@H]1[C@H](O)c1ccccc1-4)OCO3	-1.8	78.9	1.3	-2.4	-149.6
COc1ccc(Cl)cc1NC(=O)CN1CCC(n2nnc3cc(C)ccc32)CC1	-0.9	1.9	-7.6	-2.6	-2.5
O=C(N/N=C/c1ccc2c(c1)OCO2)C(=O)Nc1ccc2ccccc2c1	18.6	-0.6	-9.5	-0.1	0.0

Assay outcomes deposited in PubChem BioAssay by several laboratories.
